Assay outcomes from PubChem BioAssay.
NPY1 pot ag: human NPY-Y1 potentiation or agonism, primary screen. P25929. hit rate 0.37% among 220,000. NPY-Y1 expressing cells, potentiator/agonist activation. activation, % at 3.6 µM; in the data active means activation above about 33%, passing the limit was not always enough;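 further: cells stimulated with NPY at EC10 then isoproterenol at EC100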
NPY Y1 blocker: blocks the human neuropeptide Y Y1 receptor | P25929 | hit rate 1% among 200,000 | inhibition, % at 3.6 µM | HEK293-CNG Y1 cells, membrane potential fluorescence; NPY at EC95, then isoproterenol;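 active means inhibition above the campaign mean inhibition of all tested compounds plus 3 SD, cut at about 20% in these data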
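Test system: HEK293 cells co-expressing NPY Y1 receptor and cyclic-nucleotide gated channel; Also added: NPY (25 nM), isoproterenol (1 µM), Ro 20-1724 (25 µM); Compound dosing: one concentration, 3.6 µM, in 0.4% DMSO; Timing: dye 3 h, compound 60 min room temperature, stimulation 45 min; Technique: Membrane-potential fluorescent dye readout.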
NPY2 pot ag: potentiators or agonists of human neuropeptide Y receptor Y2; P49146; cells expressing NPY-Y2, potentiator/agonist read-out; activation, % at 3.6 µM; hit rate 0.45% among 220,000; AID 1359; in the data active means activation above about 27%;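 further: cells stimulated with NPY near EC25 plus isoproterenol at EC100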
NPY-Y2 antag: NPY-Y2 (human) receptor antagonism. hit rate 0.99% among 140,000. P49146. NPY-Y2 expressing cells, antagonist mode. inhibition, % at 2.7 µM; in the data active means inhibition above about 17%
EP2 mod: modulates human prostaglandin E2 receptor EP2 signaling; P43116; EP2-expressing cells, cAMP HTRF FRET, PGE2 co-stimulation; induction, % at 25 µM; hit rate 0.83% among 260,000; AID 940;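 active means compounds whose cAMP rise, as percent of the full-agonist control response, exceeds 60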;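 further: rat C6 glioma line stably carrying human EP2 under a CMV promoter; the protocol text gives 20 µM as final concentration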
Target sequence (P43116 whole entry, looked up): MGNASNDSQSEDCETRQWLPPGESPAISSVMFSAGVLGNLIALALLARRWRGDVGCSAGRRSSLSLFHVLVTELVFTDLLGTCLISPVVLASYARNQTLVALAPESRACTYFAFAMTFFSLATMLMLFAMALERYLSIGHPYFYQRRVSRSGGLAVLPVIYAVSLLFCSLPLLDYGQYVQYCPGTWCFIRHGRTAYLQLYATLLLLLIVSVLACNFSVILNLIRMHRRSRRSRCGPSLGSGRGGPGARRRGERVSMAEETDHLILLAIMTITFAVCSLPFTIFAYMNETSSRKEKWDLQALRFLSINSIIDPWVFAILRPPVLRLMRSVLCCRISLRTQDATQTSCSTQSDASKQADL
EP2 antag: blocks the human prostaglandin E2 receptor EP2; P43116; C6 glioma cells expressing human EP2, cAMP TR-FRET; cells stimulated with saturating PGE2; hit rate 0.52% among 260,000; inhibition, % at 25 µM; AID 1422;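 active means percent inhibition above 40 after rounding to a whole number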;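 further: rat C6 glioma host cells with rolipram phosphodiesterase inhibitor present; the protocol text gives 20 µM as final concentration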
Of the large screens only hits and unclear results are named; the others gave an inactive call. Compounds with a hit are over-represented: about 2.8% of the library has one in this group of screens.

Cc1ccc2[nH]c(=O)c(C(=O)O)cc2c1	none (no result: NPY1 pot ag, NPY Y1 blocker, NPY2 pot ag, NPY-Y2 antag)
COc1ccc(C(=O)/C=C2/Sc3cc4c(cc3N2C)OCO4)cc1	EP2 antag 76.7
CCOC(=O)CSc1nnc2c3ccccc3nc(Cc3ccccc3)n12	EP2 mod 65 (no result: NPY1 pot ag, NPY Y1 blocker, NPY2 pot ag, NPY-Y2 antag)
CC(C)NS(=O)(=O)c1ccc2c(c1)OCCO2	none (no result: NPY1 pot ag, NPY Y1 blocker, NPY2 pot ag, NPY-Y2 antag)
Cc1ccc2c(c1)C=CC(C)N2C(=O)c1ccccc1 (centres undefined)	EP2 mod 64.1
CCOC(=O)/C(=C\c1cn(C)c2ccccc12)[N+](=O)[O-]	EP2 antag 42
COC(=O)c1ccc(OC)c(CSc2nnc(-c3ccc(C(C)(C)C)cc3)o2)c1	none
CCC(CC)c1nn2c(N)c(/C=C3\C(C)=Nc4ccccc43)c(=O)nc2s1	NPY1 pot ag 88, NPY2 pot ag 51 (no result: NPY Y1 blocker, NPY-Y2 antag)
Cc1ccc(-c2nc(=S)c3c(n2Cc2ccco2)CCCC3)cc1	NPY Y1 blocker 21.4
N=c1n(CCN2CCCCC2)c2ccccc2n1CC(O)COc1ccccc1 (centres undefined)	NPY Y1 blocker 49, NPY-Y2 antag 60
ClC(Cl)(c1nnnn1-c1ccccc1)c1nnnn1-c1ccccc1	EP2 antag 80.7
CCCCn1c(=N)n(CC(O)COc2ccc(C)cc2)c2ccccc21 (centres undefined)	NPY Y1 blocker 61, NPY-Y2 antag 47
COC1=CC(=O)C=C(OC)C1=O	EP2 antag 75 (no result: NPY1 pot ag, NPY Y1 blocker, NPY2 pot ag, NPY-Y2 antag)
CC(=O)CSc1nnc2c3ccccc3nc(C(C)(C)C)n12	EP2 mod 61 (no result: NPY-Y2 antag)
CCn1cc(C2C(C#N)=C(N)Oc3n[nH]c(C)c32)c2ccccc21 (centres undefined)	none (no result: NPY1 pot ag, NPY Y1 blocker, NPY2 pot ag, NPY-Y2 antag)
Cc1nc2ccc(F)cc2cc1C(=O)NCc1ccco1	none
CC(C)c1nn2c(N)c(/C=C3\C=Nc4ccccc43)c(=O)nc2s1	none (no result: NPY Y1 blocker, NPY-Y2 antag)
N#Cc1ccc(/C=C\c2nc(O)c([N+](=O)[O-])c(=O)[nH]2)cc1	none (no result: NPY1 pot ag, NPY Y1 blocker, NPY2 pot ag, NPY-Y2 antag)
CN(C)Cc1ccccc1Sc1ccccc1Br	none
COc1ccc(C(=O)N2c3ccccc3C=CC2C#N)cc1 (centres undefined)	none
c1ccc(N2CCN(c3nnnn3-c3ccccc3)CC2)cc1	none
CC1CCN(C(=O)COc2ccc(S(=O)(=O)NC3CCCC3)cc2)CC1	none (no result: NPY1 pot ag, NPY Y1 blocker, NPY2 pot ag, NPY-Y2 antag)
COc1ccc(-c2noc(-c3ccccc3C(=O)Nc3cccnc3)n2)cc1OC	none
COc1ccc(/C=C/C(=O)NC(=S)Nc2ccc(S(=O)(=O)Nc3nccnc3OC)cc2)cc1	EP2 antag 40.4
N#Cc1c(NC(=O)C2CC(c3ccccc3Cl)=NO2)sc2c1CCC2 (centres undefined)	none
O=S(=O)(NCc1ccc2c(c1)OCO2)c1ccc2c(c1)OCCO2	none (no result: NPY1 pot ag, NPY Y1 blocker, NPY2 pot ag, NPY-Y2 antag)
Cc1cccc(Nc2nc(N)c([N+](=O)[O-])c(NCc3ccco3)n2)c1	EP2 mod 62.1
O=c1c2ccccc2sc2c(CO)ccc(NCCN3CCCCC3)c12	EP2 antag 58.3 (no result: NPY1 pot ag, NPY Y1 blocker, NPY2 pot ag, NPY-Y2 antag)
Nc1nc(Nc2ccc(Cl)cc2)nc(NCc2ccco2)c1[N+](=O)[O-]	EP2 mod 65.4 (no result: NPY Y1 blocker, NPY-Y2 antag)
Nc1nc(-c2ccc3ccccc3c2)cc(-c2cc(-c3ccc4ccccc4c3)nc(N)n2)n1	EP2 antag 51 (no result: NPY1 pot ag, NPY Y1 blocker, NPY2 pot ag, NPY-Y2 antag)
Cc1ccc(Nc2nc(NCc3ccco3)c3ccccc3n2)cc1	EP2 antag 41.9 (no result: NPY-Y2 antag)
CC1CCc2c(sc3ncn4c(SCC(=O)NCc5cccs5)nnc4c23)C1 (centres undefined)	none (no result: NPY1 pot ag, NPY Y1 blocker, NPY2 pot ag, NPY-Y2 antag)
COc1cc(NS(=O)(=O)c2ccc(NC(=S)NC(=O)/C=C/c3ccc(OC)c(OC)c3)cc2)ncn1	none (no result: NPY-Y2 antag)
CCOc1ccc2[nH]c(=O)c(C(c3nnnn3C3CCCC3)N3CCC(C)CC3)cc2c1 (centres undefined)	none (no result: NPY1 pot ag, NPY Y1 blocker, NPY2 pot ag, NPY-Y2 antag)
COC(=O)CSc1nc(-c2ccccc2)cc(-c2ccco2)c1C#N	NPY Y1 blocker 23.1, NPY-Y2 antag 20.8
COc1ccc(-c2ccc(SCC(=O)Nc3ccc(N(C)C)cc3)nn2)cc1OC	none (no result: NPY1 pot ag, NPY Y1 blocker, NPY2 pot ag, NPY-Y2 antag)
CC1CN(Cc2nc3c([nH]2)c(=O)n(C)c(=O)n3C)CC(C)O1 (centres undefined)	none (no result: NPY1 pot ag, NPY Y1 blocker, NPY2 pot ag, NPY-Y2 antag)
Clc1ccc2c(N3CCC(CCC4CCN(c5ncnc6cc(Cl)ccc56)CC4)CC3)ncnc2c1	EP2 antag 52 (no result: NPY1 pot ag, NPY Y1 blocker, NPY2 pot ag, NPY-Y2 antag)
COc1ccc(Cn2c(C3CC3)nc3ccc(NC(=O)C4CCCCC4)cc3c2=O)cc1	none (no result: NPY1 pot ag, NPY Y1 blocker, NPY2 pot ag, NPY-Y2 antag)
CCc1cc2ccccc2nc1SCC(=O)Nc1ccccc1C(F)(F)F	EP2 mod 61 (no result: NPY1 pot ag, NPY Y1 blocker, NPY2 pot ag, NPY-Y2 antag)
